Laboratory results published in ChEMBL document CHEMBL3120098, “Structure-activity relationship (SAR) optimization of 6-(indol-2-yl)pyridine-3-sulfonamides: identification of potent, selective, and orally bioavailable small molecules targeting hepatitis C (HCV) NS4B” (J Med Chem, 2014).

What was measured:
[1] = tested on: Hepatitis C virus; test: Antiviral activity against HCV1b Con1 infected in human HuH7 cells assessed as inhibition of viral RNA replication by RT-PCR analysis; type: functional, organism-based, Hepacivirus hominis; conditions: isolate Con1, Huh-7
[2] = AUC (0 to 6 hrs) in Sprague-Dawley rat at 10 mg/kg, po; type: ADME, organism-based; parameters: time < 6 hr, dose 10 mg/kg, route oral; conditions: plasma
[3] = Toxicity in human HuH7 cells assessed as effect on GAPDH mRNA level; type: cell-based, Huh-7
How it was run: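 Run in parallel with replicon assay in Con1 replicon Huh-7 cells (0.5% DMSO, 37 °C); endogenous GAPDH mRNA quantified by TaqMan RT-PCR; highest concentration tested 10000 nM.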

[4] = Ratio of EC50 for HCV1b Con1 to plasma concentration in Sprague-Dawley rat at 10 mg/kg, po after 6 hrs
[5] = molecular target: Cytochrome P450 2D6 (Homo sapiens, UniProt P10635); test: Inhibition of CYP2D6 in human liver microsomes; type: ADME
Sequence of Cytochrome P450 2D6 (P10635 whole entry): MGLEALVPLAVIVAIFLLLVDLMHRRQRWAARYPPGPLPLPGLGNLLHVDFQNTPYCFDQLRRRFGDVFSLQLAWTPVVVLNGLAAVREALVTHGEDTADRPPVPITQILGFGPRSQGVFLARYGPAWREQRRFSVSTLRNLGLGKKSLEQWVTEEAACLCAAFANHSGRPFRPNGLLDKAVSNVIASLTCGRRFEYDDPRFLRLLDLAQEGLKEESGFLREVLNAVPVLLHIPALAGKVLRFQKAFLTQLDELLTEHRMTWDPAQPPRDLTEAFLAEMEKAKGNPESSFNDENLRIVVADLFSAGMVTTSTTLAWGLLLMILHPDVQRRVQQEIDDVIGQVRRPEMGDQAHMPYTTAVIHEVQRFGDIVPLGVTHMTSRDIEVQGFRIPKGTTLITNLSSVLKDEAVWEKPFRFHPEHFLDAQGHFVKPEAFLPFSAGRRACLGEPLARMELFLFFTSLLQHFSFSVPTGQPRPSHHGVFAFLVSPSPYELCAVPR

[6] = molecular target: Cytochrome P450 3A4 (Homo sapiens, UniProt P08684); test: Inhibition of CYP3A4 in human liver microsomes; type: ADME
Sequence of Cytochrome P450 3A4 (P08684 whole entry): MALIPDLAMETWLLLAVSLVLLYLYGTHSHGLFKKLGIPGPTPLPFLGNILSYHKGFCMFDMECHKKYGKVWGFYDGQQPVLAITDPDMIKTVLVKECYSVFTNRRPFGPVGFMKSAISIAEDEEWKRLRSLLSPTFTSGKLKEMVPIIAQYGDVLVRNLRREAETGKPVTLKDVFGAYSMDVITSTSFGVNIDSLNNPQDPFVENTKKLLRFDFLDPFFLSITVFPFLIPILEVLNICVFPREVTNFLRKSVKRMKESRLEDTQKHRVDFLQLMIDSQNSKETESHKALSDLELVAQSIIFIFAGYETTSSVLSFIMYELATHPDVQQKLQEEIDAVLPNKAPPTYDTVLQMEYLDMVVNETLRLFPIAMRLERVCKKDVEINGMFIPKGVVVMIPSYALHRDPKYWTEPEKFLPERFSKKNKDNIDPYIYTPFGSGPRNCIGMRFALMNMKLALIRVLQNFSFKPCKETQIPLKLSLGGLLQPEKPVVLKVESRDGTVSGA

[7] = tested on: Pregnane X receptor (Homo sapiens); test: Activation of PXR (unknown origin) at 10 uM by reporter gene assay
[8] = molecular target: Cytochrome P450 2C9 (Homo sapiens, UniProt P11712); test: Inhibition of CYP2C9 in human liver microsomes; type: ADME
Sequence of Cytochrome P450 2C9 (P11712 whole entry): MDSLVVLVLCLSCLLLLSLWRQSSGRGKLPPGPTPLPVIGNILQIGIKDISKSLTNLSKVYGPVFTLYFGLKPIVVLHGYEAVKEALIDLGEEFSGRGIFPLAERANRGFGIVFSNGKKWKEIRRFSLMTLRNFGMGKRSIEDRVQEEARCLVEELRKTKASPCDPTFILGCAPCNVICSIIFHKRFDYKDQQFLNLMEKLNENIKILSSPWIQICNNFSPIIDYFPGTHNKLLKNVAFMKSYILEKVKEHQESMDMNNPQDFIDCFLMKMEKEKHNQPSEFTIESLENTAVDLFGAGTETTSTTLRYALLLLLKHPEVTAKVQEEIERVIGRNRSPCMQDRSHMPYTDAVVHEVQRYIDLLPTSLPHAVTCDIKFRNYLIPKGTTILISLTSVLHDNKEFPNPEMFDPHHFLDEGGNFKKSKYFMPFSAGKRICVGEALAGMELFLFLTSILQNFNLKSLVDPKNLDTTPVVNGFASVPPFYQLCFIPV

| SMILES | EC50 [1] [nM] | AUC(0-t) at 6 h [2] [µM·h] | IC50 [3] [µM] | Ratio [4] | IC50 [5] [µM] | IC50 [6] [µM] | Activity [7] [%] | IC50 [8] [µM] |
| --- | --- | --- | --- | --- | --- | --- | --- | --- |
| CCc1cc2c(cc1F)c(C#N)c(-c1ccc(S(N)(=O)=O)cn1)n2-c1ncccn1 | > 10000 | – | – | – | – | – | – | – |
| CC(O)c1cc2c(cc1F)c(C#N)c(-c1ccc(S(=O)(=O)N[C@@H](C)C(F)(F)F)cn1)n2-c1ncccn1 (stereo partly specified) | 68 | – | – | – | – | – | – | – |
| CC(O)c1cc2c(cc1F)c(C#N)c(-c1ccc(S(N)(=O)=O)cn1)n2-c1ncccn1 (stereo unspecified) | > 10000 | – | – | – | – | – | – | – |
| C[C@H](NS(=O)(=O)c1ccc(-c2c(C#N)c3cc(F)c(C4CC4)cc3n2-c2ncccn2)nc1)C(F)(F)F | 6 | 2.04 | > 10 | 75 | – | – | – | – |
| C[C@H](NS(=O)(=O)c1ccc(-c2c(C#N)c3cc(F)c(C4CC4)cc3n2-c2ccccn2)nc1)C(F)(F)F | 16 | – | > 10 | – | – | – | – | – |
| C[C@H](NS(=O)(=O)c1ccc(-c2c(C#N)c3cc(F)c(C4CC4)cc3n2-c2ccc(F)cn2)nc1)C(F)(F)F | 12 | 1.7 | > 10 | 20 | – | – | – | – |
| Cc1cnc(-n2c(-c3ccc(S(=O)(=O)N[C@@H](C)C(F)(F)F)cn3)c(C#N)c3cc(F)c(C)cc32)nc1 | 32 | – | > 10 | – | – | – | – | – |
| Cc1cc2c(cc1F)c(C#N)c(-c1ccc(S(=O)(=O)N[C@@H](C)C(F)(F)F)cn1)n2-c1ccc(F)cn1 | 8 | 3.45 | > 10 | 42 | – | – | – | – |
| Cc1ccc(-n2c(-c3ccc(S(=O)(=O)N[C@@H](C)C(F)(F)F)cn3)c(C#N)c3cc(F)c(C)cc32)nc1 | 25 | – | > 10 | – | – | – | – | – |
| Cc1cc2c(cc1F)c(C#N)c(-c1ccc(S(=O)(=O)N[C@@H](C)C(F)(F)F)cn1)n2-c1ncccc1F | 3 | 8.54 | > 10 | 194 | > 10 | > 10 | 59 | > 10 |
| Cc1cc2c(cc1F)c(C#N)c(-c1ccc(S(=O)(=O)N[C@@H](C)C(F)(F)F)cn1)n2-c1ncccc1C | 400 | – | > 10 | – | – | – | – | – |
| CCc1cc2c(cc1F)c(C#N)c(-c1ccc(S(=O)(=O)N[C@@H](C)C(F)(F)F)cn1)n2-c1ccccn1 | 5 | 3.85 | > 10 | 69 | > 10 | > 10 | 54 | > 10 |
| CCc1cc2c(cc1F)c(C#N)c(-c1ccc(S(=O)(=O)N[C@@H](C)C(F)(F)F)cn1)n2-c1ccncc1 | 9 | 6.38 | > 10 | 47 | – | – | – | – |
| CCc1cc2c(cc1F)c(C#N)c(-c1ccc(S(=O)(=O)N[C@@H](C)C(F)(F)F)cn1)n2-c1cnccn1 | 4 | 0.345 | > 10 | 14 | – | – | – | – |
| CCc1cc2c(cc1F)c(C#N)c(-c1ccc(S(=O)(=O)N[C@@H](C)C(F)(F)F)cn1)n2-c1nccs1 | 2 | 2.75 | > 10 | 347 | – | – | – | – |
| CCc1cc2c(cc1F)c(C#N)c(-c1ccc(S(=O)(=O)N[C@@H](C)C(F)(F)F)cn1)n2-c1ncc(F)cn1 | 3 | 8.69 | > 10 | 136 | > 10 | > 10 | 71 | > 10 |
| CCc1cc2c(cc1F)c(C#N)c(-c1ccc(S(=O)(=O)N[C@@H](C)C(F)(F)F)cn1)n2-c1ncc(C)cn1 | 23 | 7.24 | > 10 | 44 | – | – | – | – |
| CCc1cc2c(cc1F)c(C#N)c(-c1ccc(S(=O)(=O)N[C@@H](C)C(F)(F)F)cn1)n2-c1ccc(F)cn1 | 13 | 1.79 | > 10 | 12 | – | – | – | – |
| Cc1cc(F)c2c(C#N)c(-c3ccc(S(=O)(=O)N[C@@H](C)C(F)(F)F)cn3)n(C3CCC3)c2c1 | 153 | – | > 10 | – | – | – | – | – |
| C[C@H](NS(=O)(=O)c1ccc(-c2c(C#N)c3ccc(OC(F)F)cc3n2-c2ncccn2)nc1)C(F)(F)F | 7 | 20.1 | > 10 | – | – | – | – | – |

| SMILES | EC50 [1] [nM] | AUC(0-t) at 6 h [2] [µM·h] | IC50 [3] [µM] | Ratio [4] | IC50 [5] [µM] | IC50 [6] [µM] | Activity [7] [%] | IC50 [8] [µM] |
| --- | --- | --- | --- | --- | --- | --- | --- | --- |
| Cc1ccc2c(C#N)c(-c3ccc(S(=O)(=O)N[C@@H](C)C(F)(F)F)cn3)n(-c3ncccn3)c2c1 | 3 | – | > 10 | – | – | – | – | – |
| C[C@H](NS(=O)(=O)c1ccc(-c2c(C#N)c3cc(F)c(OC(F)F)cc3n2-c2ncccn2)nc1)C(F)(F)F | 16 | 3.81 | > 10 | – | – | – | – | – |
| Cc1cc2c(cc1F)c(C#N)c(-c1ccc(S(=O)(=O)N[C@@H](C)C(F)(F)F)cn1)n2-c1ccccn1 | 18 | 4.52 | > 10 | 49 | – | – | – | – |
| Cc1cc2c(cc1F)c(C#N)c(-c1ccc(S(=O)(=O)N[C@@H](C)C(F)(F)F)cn1)n2-c1cccnc1 | 11 | 6.39 | > 10 | 65 | – | – | – | – |
| Cc1cc2c(cc1F)c(C#N)c(-c1ccc(S(=O)(=O)N[C@@H](C)C(F)(F)F)cn1)n2-c1ccncc1 | 11 | 2.6 | > 10 | 24 | – | – | – | – |
| Cc1cc2c(cc1F)c(C#N)c(-c1ccc(S(=O)(=O)N[C@@H](C)C(F)(F)F)cn1)n2-c1cnccn1 | 9 | 0.885 | > 10 | 9 | – | – | – | – |
| Cc1cc2c(cc1F)c(C#N)c(-c1ccc(S(=O)(=O)N[C@@H](C)C(F)(F)F)cn1)n2-c1cccnn1 | 13 | 3.26 | > 10 | 22 | – | – | – | – |
| Cc1cc2c(cc1F)c(C#N)c(-c1ccc(S(=O)(=O)N[C@@H](C)C(F)(F)F)cn1)n2-c1nccs1 | 3 | 1.76 | > 10 | 96 | – | – | – | – |
| Cc1cc2c(cc1F)c(C#N)c(-c1ccc(S(=O)(=O)N[C@@H](C)C(F)(F)F)cn1)n2-c1cscn1 | 20 | 10.3 | > 10 | 35 | – | – | – | – |
| Cc1cc2c(cc1F)c(C#N)c(-c1ccc(S(=O)(=O)N[C@@H](C)C(F)(F)F)cn1)n2-c1cncs1 | 7 | 6.27 | > 10 | 38 | – | – | – | – |
| Cc1cc2c(cc1F)c(C#N)c(-c1ccc(S(=O)(=O)N[C@@H](C)C(F)(F)F)cn1)n2-c1cccs1 | 2 | 0.48 | > 10 | 29 | – | – | – | – |
| C[C@H](NS(=O)(=O)c1ccc(-c2c(C#N)c3cc(O)c(OC(F)F)cc3n2C2CCC2)nc1)C(F)(F)F | 63 | – | > 10 | – | – | – | – | – |
| Cc1cc2c(C#N)c(-c3ccc(S(=O)(=O)N[C@@H](C)C(F)(F)F)cn3)n(C3CCC3)c2cc1OC(F)F | 108 | – | 10 | – | – | – | – | – |
| CCc1cc2c(C#N)c(-c3ccc(S(=O)(=O)N[C@@H](C)C(F)(F)F)cn3)n(C3CCC3)c2cc1OC(F)F | 1400 | – | > 10 | – | – | – | – | – |
| C[C@H](NS(=O)(=O)c1ccc(-c2c(C#N)c3cc(F)c(C4CC4)cc3n2C2CCC2)nc1)C(F)(F)F | 28 | – | > 10 | – | – | – | – | – |
| C[C@H](NS(=O)(=O)c1ccc(-c2c(C#N)c3cc(F)c(O)cc3n2C2CCC2)nc1)C(F)(F)F | 410 | – | > 10 | – | – | – | – | – |
| C[C@H](NS(=O)(=O)c1ccc(-c2c(C#N)c3cc(F)c(Cl)cc3n2C2CCC2)nc1)C(F)(F)F | 460 | – | > 10 | – | – | – | – | – |
| COc1cc2c(cc1F)c(C#N)c(-c1ccc(S(=O)(=O)N[C@@H](C)C(F)(F)F)cn1)n2C1CCC1 | 74 | – | > 10 | – | – | – | – | – |
| CSc1cc2c(cc1F)c(C#N)c(-c1ccc(S(=O)(=O)N[C@@H](C)C(F)(F)F)cn1)n2C1CCC1 | 35 | – | > 10 | – | – | – | – | – |
| C[C@H](NS(=O)(=O)c1ccc(-c2c(C#N)c3c(F)cc(OC(F)F)cc3n2C2CCC2)nc1)C(F)(F)F | 18 | – | > 10 | – | – | – | – | – |
